Here are results for 22 compounds from ChEMBL document CHEMBL1127455, “8-Azaxanthine derivatives as antagonists of adenosine receptors” (J Med Chem, 1994).

The species entered for one assay is Bos taurus. The assay is described as follows: Ratio between the Ki values of A2 and A1 receptors.
Assay [1] concerns the target Adenosine receptor A2a (Bos taurus). The assay is described as follows: Affinity to A2 adenosine receptor was measured by the displacement of [3H]-CGS- 21680 in bovine brain striatal membrane. Background: Displacement assays read how much labelled ligand stays bound in the presence of the test substance.
For assay [2], the target named is T1, Adenosine receptor A1 (Bos taurus, UniProt P28190).
T1 sequence (P28190 whole entry): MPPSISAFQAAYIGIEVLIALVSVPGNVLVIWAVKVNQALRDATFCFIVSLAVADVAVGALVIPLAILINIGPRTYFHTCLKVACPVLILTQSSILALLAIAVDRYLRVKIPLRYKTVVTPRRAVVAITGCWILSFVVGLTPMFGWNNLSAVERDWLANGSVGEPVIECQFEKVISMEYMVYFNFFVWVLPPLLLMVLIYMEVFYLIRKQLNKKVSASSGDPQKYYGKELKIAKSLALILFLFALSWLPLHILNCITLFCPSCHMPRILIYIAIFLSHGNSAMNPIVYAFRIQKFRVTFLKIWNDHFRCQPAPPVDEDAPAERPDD
The assay is described as follows: Affinity to A1 adenosine receptor was measured by the displacement of […] in bovine brain cortical membrane. Format: cell membranes. An outline of the steps:
(§1)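 Bovine cerebral cortex was homogenized in ice-cold 0.32 M sucrose with protease inhibitors and spun at 1000g, then 48000g, at 4 °C. The pellet was treated with adenosine deaminase (2 units/mL) at 37 °C for 60 min. Membranes (0.2-0.3 mg protein) were incubated in triplicate with about 1.2 nM [³H]CHA in Tris-HCl pH 7.7 with MgCl₂ at 25 °C for 45 min. Nonspecific binding was defined with 50 μM R-PIA. Binding was ended by GF/C filtration. Compounds were added in DMSO (2% solvent), up to 30 μM. IC50 was read from semilog plots, and Ki was derived using Kd 10.5 nM.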

Assay [3] deals with T1, Adenosine receptor A1. The assay is described as follows: Affinity for A1 adenosine receptor by displacement of […] in bovine brain cortical membrane; d= Inactive at highest tested concentration 30 uM. The class given is tissue-based. An outline of the steps:
as §1

In assay [4] the test system is Adenosine A2 receptor (Bos taurus). The assay can be described thus: Displacement of [3H]-CGS- 21680 from A2 adenosine receptor in bovine brain striatal membrane at […]. Particulars: Striatum; call rule not given here.

Broadly, the Ki is the dissociation constant of the complex between target and ligand, obtained from inhibition or displacement. `Cn1c(=O)c2nn(C3CCCCC3)nc2n(C)c1=O`: in the assay listed under Bos taurus, the Ratio came to 6.9. The Ki came to 250 µM in assay [1] and 36 µM at Adenosine receptor A1 [2].

`Cn1c(=O)c2nn(C3CC4CCC3C4)nc2n(C)c1=O` (centres undefined): the Ratio in the assay listed under Bos taurus worked out at 1.6. Moreover, the Ki worked out at 49 µM in assay [1] and 31 µM at Adenosine receptor A1 [2].

`Cn1c(=O)c2c(ncn2C)n(C)c1=O` [CAFFEINE] displayed a Ki on Adenosine receptor A1 [2] of 29 µM.

Turning to `Cn1c(=O)c2nn[nH]c2n(C)c1=O`, on Adenosine receptor A1 [3], the Ki entry was “Not Active”.

Consider `Cn1nc2c(=O)n(C)c(=O)n(C)c2n1`, for which the results for the Ki (in assay [1]; at Adenosine receptor A1 [3]) were 52.8 µM and “Not Active”, respectively.

Take `Cn1c(=O)c2nn(-c3ccc(Cl)cc3N)nc2n(C)c1=O`: the Ki on Adenosine receptor A1 [2] was found to be 24 µM.

As to `CCCn1c(=O)c2c(nnn2C2CCCC2)n(CCC)c1=O`, in the assay filed under Bos taurus, the Ratio is 29. The figures for the Ki (in assay [1]; at Adenosine receptor A1 [2]) were 10 µM and 0.34 µM, respectively.

With `Cn1c(=O)c2c(nnn2C2CCCC2)n(C)c1=O`, in the assay listed under Bos taurus, the Ratio was determined as 26. Also, the values for the Ki (in assay [1]; on Adenosine receptor A1 [2]) were 292 µM and 11 µM, respectively.

As to `Cn1c(=O)c2c(nnn2C)n(C)c1=O`, on Adenosine receptor A1 [3], the Ki entry was “Not Active”.

Regarding `Cn1c(=O)c2c(nnn2C2CC3CCC2C3)n(C)c1=O` (centres undefined), the Ratio in the assay filed under Bos taurus was 0.25. For the same compound, the inhibition constant (Ki) amounted to 4.5 µM in assay [1] and 18 µM on Adenosine receptor A1 [2].

Consider `Cn1c(=O)c2c(nnn2C2CCCCC2)n(C)c1=O`, for which the Ratio in the assay listed under Bos taurus stood at 0.36. For the same compound, the Ki worked out at 8.4 µM in assay [1] and 23 µM on Adenosine receptor A1 [2].

Consider `Cn1c(=O)c2nn(C3CCCCC3O)nc2n(C)c1=O` (centres undefined), for which the Ki result at Adenosine receptor A1 [3] was “Not Active”.

On to `CCCn1c(=O)c2nn(C3CCCCC3)nc2n(CCC)c1=O`, for which the Ratio in the assay filed under Bos taurus was 13. The Ki in assay [1] turned out to be 21.7 µM; on Adenosine receptor A1 [2] it was 1.6 µM.

`CCCn1c(=O)c2c(nnn2C2CCCCC2O)n(CCC)c1=O` (centres undefined): the Ratio in the assay listed under Bos taurus amounted to 7.5. Further, the results for the Ki (in assay [1]; at Adenosine receptor A1 [2]) were 13.5 µM and 1.8 µM, respectively.

Regarding `Cn1c(=O)c2c(nnn2C2CCCCC2O)n(C)c1=O` (centres undefined), affinity on Adenosine receptor A1 [2] was put at a Ki of 114 µM.

Turning to `CCCn1c(=O)c2nn(C3CCCC3)nc2n(CCC)c1=O`, the Ratio in the assay listed under Bos taurus came out at 10. Moreover, the Ki in assay [1] stood at 13 µM; on Adenosine receptor A1 [2], 1.3 µM.

`CCCn1c(=O)c2c(nnn2C2CCCCC2)n(CCC)c1=O`: at Adenosine receptor A1 [2], the Ki came to 1.1 µM.

Regarding `Cn1c(=O)c2c(nnn2-c2ccc(Cl)cc2N)n(C)c1=O`, the Ki on Adenosine receptor A1 [2] was found to be 14 µM.

Compound `CCCn1c(=O)c2c(nnn2-c2ccc(Cl)cc2N)n(CCC)c1=O` gave a Ki on Adenosine receptor A1 [2] of 44 µM.

For `CCCn1c(=O)c2nn(-c3ccc(Cl)cc3N)nc2n(CCC)c1=O`, the Ki at Adenosine receptor A1 [2] came out at 1.5 µM.

By inhibition is commonly meant how much of the control response was suppressed. A higher inhibition goes with a strong effect. `CCCn1c(=O)c2nn(C3CCCCC3O)nc2n(CCC)c1=O` (centres undefined) registered an inhibition in assay [4] of 20%. This compound showed an inhibition constant Ki at Adenosine receptor A1 [2] of 1.4 µM.

Consider `Cn1c(=O)c2nn(C3CCCC3)nc2n(C)c1=O`, for which the Ratio in the assay listed under Bos taurus turned out to be 0.5. For the same compound, the Ki was 58 µM in assay [1] and 110 µM on Adenosine receptor A1 [2].
